For data set [1], the system named is Rattus norvegicus. The data set is described as follows: Anti-ischemia activity in Sprague-Dawley rat transient middle cerebral artery occlusion model assessed as inhibition of Bax protein expression in hippocampus at 1.5 to 6 mg/kg, iv measured 24 hrs post reperfusion by Western blot analysis relative to vehicle-treated control. In kind it is functional, organism-based. Summed up: (§1)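 Rats underwent 60 min intraluminal right MCA occlusion under chloral hydrate, then reperfusion, with iv saline or drug (1.5, 3.0, 6.0 mg/kg) at reperfusion. At 24 h they were saline-perfused and cortex and hippocampus lysed in RIPA buffer. Protein was BCA-normalized, run on SDS-PAGE and blotted for Bcl-2, Bax, cleaved caspase-3 and β-actin with ECL detection; n = 4.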

The nature of data set [2]: AUC in Sprague-Dawley rat plasma at 2 x 10^-5 mol/kg, iv by LC-MS analysis. In kind it is ADME, organism-based. Particulars: 2e-05 mol/kg. The method in brief: (§2)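 Male Sprague-Dawley rats (260-280 g, n = 4) given a single iv dose of 6 mg/kg. Blood was taken from the jugular vein into heparin tubes under ether, and plasma was spun out and stored at -70 °C. After saline perfusion, cortex was homogenized in 2 volumes of water. Samples were precipitated with acetonitrile with internal standard added and quantified by LC-MS against a weighted linear calibration.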

For data set [3], the system named is Rattus norvegicus. As to the kind of experiment: In vivo neuroprotective activity in Sprague-Dawley rat transient middle cerebral artery occlusion model assessed as suppression of neuropathological changes at 1.5 to 6 mg/kg, iv measured 24 hrs post reperfusion by uranyl acetate/lead citrate staining-based transmission electron microscopic analysis. In kind it is functional, organism-based. Summed up:
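Rats had 60 min MCAO with iv dosing (1.5-6.0 mg/kg) at reperfusion. At 24 h they were perfused with PBS, then acrolein in 2% paraformaldehyde. Tissue was postfixed in 2.5% glutaraldehyde for 2 h and 1% OsO4 for 2 h, dehydrated and Epon-embedded. Ultrathin sections were stained with uranyl acetate/lead citrate and examined by TEM at 12000×.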

Data set [4] in a line: Cytotoxicity against rat PC12 cells assessed as cell proliferation at 10 uM by MTT assay relative to control. In kind it is cell-based, PC-12. To be noted: read-out: Activity. Summed up:
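PC12 cells were grown in DMEM with 5% FBS, 5% horse serum and 2 mM glutamine at 37 °C, 5% CO2. They were seeded at 5×10^3 cells/well for 24 h, then exposed to 10 µM compound in full medium. Viability was read by MTT (5 mg/mL, 4 h) at 570 nm as % of control absorbance; n = 3.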
In general terms: Tetrazolium assays rely on reduction of a dye to a coloured formazan, in cell work by metabolically active cells.

Another data set relates to Cortex. As to the kind of experiment: Clearance in Sprague-Dawley rat cortex at 2 x 10^-5 mol/kg, iv by LC-MS analysis. In kind it is ADME, organism-based. Particulars: in vivo. Summed up: as §2
Data set [5] is described as follows: Terminal half life in Sprague-Dawley rat cortex at 2 x 10^-5 mol/kg, iv by LC-MS analysis. It counts as ADME, organism-based. Particulars: 2e-05 mol/kg, read-out: beta t1/2. The method in brief:
as §2

Data set [6] deals with Rattus norvegicus. As to the kind of experiment: Anti-ischemia activity in Sprague-Dawley rat transient middle cerebral artery occlusion model assessed as inhibition of Bax protein expression in cerebral cortex at 1.5 to 6 mg/kg, iv measured 24 hrs post reperfusion by Western blot analysis relative to vehicle-treated control. In kind it is functional, organism-based. Summed up: as §1
In general terms: A western blot detects proteins with antibodies after separation by electrophoresis.

Data set [7] deals with Rattus norvegicus. As to the kind of experiment: Anti-ischemia activity in Sprague-Dawley rat transient middle cerebral artery occlusion model assessed as upregulation of Bcl-2 protein expression in cerebral cortex at 1.5 to 6 mg/kg, iv measured 24 hrs post reperfusion by Western blot analysis relative to vehicle-treated control. It counts as functional, organism-based. The method in brief: as §1

Activity calls are given as the source filed them. No cut-off for these calls is given here.

For orientation: AUC means the area under the concentration-time curve, a measure of exposure.

Turning to `COc1cc(O)cc2oc(=O)c(N3CCN(C)CC3)c(C)c12`, the inhibition entry in the data set on Rattus norvegicus [1] and with Rattus norvegicus [6] was “Active” throughout. In data set [2], this molecule showed an AUC of 2870 ng·h/mL. Also, the outcome in the data set with Rattus norvegicus [3] and in the data set with Rattus norvegicus [7] was Active. Also, in data set [4], the viability at 10 µM worked out at 101%. Further, the CL in the data set on Cortex is reported as 0.558 L/min. For the same molecule, the half-life in data set [5] is 15.5 min.

(Values after ChEMBL document CHEMBL2417530, “Coumarin derivatives protect against ischemic brain injury in rats” (Eur J Med Chem, 2013).)
